Assay results as given in ChEMBL document CHEMBL5705890, “Antitumor activity of an allosteric inhibitor of centromere-associated protein-E” (Proc Natl Acad Sci U S A, 2010).

Assays:
[1] = target: Centromere-associated protein E (Homo sapiens, UniProt Q02224); assay: Inhibition of ATPase activity of C-terminal 6-his-tagged CENP-E (2 to 340 residues)(unknown origin) expressed in Escherichia coli BL21(DE3) in presence of ATP
[2] = test system: RKO; assay: Anticancer activity against human RKO cells assessed as cell growth inhibition measured after 72 hrs by DAPI staining based analysis; assay type: functional
[3] = test system: SiHa; assay: Anticancer activity against human SiHa cells assessed as cell growth inhibition measured after 72 hrs by DAPI staining based analysis; assay type: functional
[4] = test system: KM12; assay: Anticancer activity against human KM12 cells assessed as cell growth inhibition measured after 72 hrs by DAPI staining based analysis; assay type: functional
[5] = test system: HT-1376; assay: Anticancer activity against human HT-1376 cells assessed as cell doubling measured for 72 hrs by DAPI staining based analysis; assay type: functional
[6] = Antitumor activity against human MV-522 cells in xenograft model assessed as difference between median time to endpoint time of treated versus control group at 62.5 mg/kg; assay type: functional
[7] = test system: ES-2; assay: Anticancer activity against human ES2 cells assessed as cell growth inhibition measured after 72 hrs by DAPI staining based analysis; assay type: functional
Method in brief: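 Cells seeded, DAPI-stained DNA content of fixed cells read by imaging 24 h after seeding (T0), and again after a further 72 h exposure to a range of drug concentrations (T72). T72 values were normalized to T0. Curve fits gave the concentration producing 50% growth inhibition relative to T0 and Ymax (GI50).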

[8] = Antitumor activity against human MV-522 cells in xenograft model assessed as tumor growth delay at 125 mg/kg relative to control; assay type: functional
[9] = test system: BPH-1; assay: Anticancer activity against human BPH-1 cells assessed as cell growth inhibition measured after 72 hrs by DAPI staining based analysis; assay type: functional
Method in brief: (§1)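 Cells were seeded, and DNA content at 24 h after seeding (T0) was read by imaging of fixed, DAPI-stained cells. Cells were then exposed to a range of drug concentrations for a further 72 h (T72) and DNA content was read again. T72 values were normalized to T0, and GI50 was taken from curve fits as the concentration giving 50% growth inhibition relative to T0 and Ymax.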

[10] = test system: SW48; assay: Anticancer activity against human SW48 cells assessed as cell growth inhibition measured after 72 hrs by DAPI staining based analysis; assay type: functional
[11] = test system: NCI-H596; assay: Anticancer activity against human NCI-H596 cells assessed as cell growth inhibition measured after 72 hrs by DAPI staining based analysis; assay type: functional
[12] = test system: SW1417; assay: Anticancer activity against human SW1417 cells assessed as cell doubling measured for 72 hrs by DAPI staining based analysis; assay type: functional
[13] = test system: NCI-H187; assay: Anticancer activity against human NCI-H187 cells assessed as cell doubling measured for 72 hrs by DAPI staining based analysis; assay type: functional
[14] = test system: SW480; assay: Anticancer activity against human SW480 cells assessed as cell growth inhibition measured after 72 hrs by DAPI staining based analysis; assay type: functional
[15] = test system: PC-3; assay: Anticancer activity against human PC-3 cells assessed as cell growth inhibition measured after 72 hrs by DAPI staining based analysis; assay type: functional
[16] = test system: NCI-H630; assay: Anticancer activity against human NCI-H630 cells assessed as cell growth inhibition measured after 72 hrs by DAPI staining based analysis; assay type: functional
[17] = test system: NCI-H295R; assay: Anticancer activity against human NCI-H295R cells assessed as cell doubling measured for 72 hrs by DAPI staining based analysis; assay type: functional
[18] = test system: A-427; assay: Anticancer activity against human A-427 cells assessed as cell doubling measured for 72 hrs by DAPI staining based analysis; assay type: functional
[19] = test system: LNCaP; assay: Anticancer activity against human LNCaP cells assessed as cell doubling measured for 72 hrs by DAPI staining based analysis; assay type: functional
[20] = Anticancer activity against human COLO-704 cells assessed as cell doubling measured for 72 hrs by DAPI staining based analysis; assay type: functional
[21] = test system: Y79; assay: Anticancer activity against human Y79 cells assessed as cell growth inhibition measured after 72 hrs by DAPI staining based analysis; assay type: functional
[22] = test system: RPMI-2650; assay: Anticancer activity against human RPMI-2650 cells assessed as cell doubling measured for 72 hrs by DAPI staining based analysis; assay type: functional
[23] = test system: ES-2; assay: Anticancer activity against human ES2 cells assessed as cell doubling measured for 72 hrs by DAPI staining based analysis; assay type: functional
[24] = test system: 5637; assay: Anticancer activity against human 5637 cells assessed as cell doubling measured for 72 hrs by DAPI staining based analysis; assay type: functional
[25] = test system: NCI-H526; assay: Anticancer activity against human NCI-H526 cells assessed as cell doubling measured for 72 hrs by DAPI staining based analysis; assay type: functional
[26] = test system: SW756; assay: Anticancer activity against human SW756 cells assessed as cell doubling measured for 72 hrs by DAPI staining based analysis; assay type: functional
[27] = test system: 647-V; assay: Anticancer activity against human 647-V cells assessed as cell doubling measured for 72 hrs by DAPI staining based analysis; assay type: functional
[28] = test system: SK-MEL-28; assay: Anticancer activity against human SK-MEL-28 cells assessed as cell doubling measured for 72 hrs by DAPI staining based analysis; assay type: functional
[29] = test system: BE(2)-C; assay: Anticancer activity against human BE2C cells assessed as cell doubling measured for 72 hrs by DAPI staining based analysis; assay type: functional
[30] = test system: HT-1080; assay: Anticancer activity against human HT-1080 cells assessed as cell growth inhibition measured after 72 hrs by DAPI staining based analysis; assay type: functional
[31] = test system: YAPC; assay: Anticancer activity against human YAPC cells assessed as cell doubling measured for 72 hrs by DAPI staining based analysis; assay type: functional
[32] = test system: MV4-11; assay: Anticancer activity against human MV4-11 cells assessed as cell growth inhibition measured after 72 hrs by DAPI staining based analysis; assay type: functional
[33] = test system: MCF7; assay: Anticancer activity against human MCF7 cells assessed as cell doubling measured for 72 hrs by DAPI staining based analysis; assay type: functional
[34] = test system: NCI-H661; assay: Anticancer activity against human NCI-H661 cells assessed as cell growth inhibition measured after 72 hrs by DAPI staining based analysis; assay type: functional
[35] = Anticancer activity against human SKO-007 cells assessed as cell doubling measured for 72 hrs by DAPI staining based analysis; assay type: functional
[36] = Anticancer activity against human NCI-H322T cells assessed as cell doubling measured for 72 hrs by DAPI staining based analysis; assay type: functional
[37] = Anticancer activity against human BM-1604 cells assessed as cell growth inhibition measured after 72 hrs by DAPI staining based analysis; assay type: functional; method in brief: as §1
[38] = test system: SW1417; assay: Anticancer activity against human SW1417 cells assessed as cell growth inhibition measured after 72 hrs by DAPI staining based analysis; assay type: functional
[39] = test system: T47D; assay: Anticancer activity against human T47D cells assessed as cell doubling measured for 72 hrs by DAPI staining based analysis; assay type: functional
[40] = test system: C-4-II; assay: Anticancer activity against human C-4-II cells assessed as cell doubling measured for 72 hrs by DAPI staining based analysis; assay type: functional
[41] = test system: SW 954; assay: Anticancer activity against human SW 954 cells assessed as cell growth inhibition measured after 72 hrs by DAPI staining based analysis; assay type: functional
[42] = test system: NCI-H630; assay: Anticancer activity against human NCI-H630 cells assessed as cell doubling measured for 72 hrs by DAPI staining based analysis; assay type: functional
[43] = test system: SK-OV-3; assay: Antitumor activity against human SK-OV-3 cells in xenograft model assessed as tumor growth delay at 62.5 mg/kg relative to control; assay type: functional

Sequence of Centromere-associated protein E (Q02224 whole entry, the tested form may be a part): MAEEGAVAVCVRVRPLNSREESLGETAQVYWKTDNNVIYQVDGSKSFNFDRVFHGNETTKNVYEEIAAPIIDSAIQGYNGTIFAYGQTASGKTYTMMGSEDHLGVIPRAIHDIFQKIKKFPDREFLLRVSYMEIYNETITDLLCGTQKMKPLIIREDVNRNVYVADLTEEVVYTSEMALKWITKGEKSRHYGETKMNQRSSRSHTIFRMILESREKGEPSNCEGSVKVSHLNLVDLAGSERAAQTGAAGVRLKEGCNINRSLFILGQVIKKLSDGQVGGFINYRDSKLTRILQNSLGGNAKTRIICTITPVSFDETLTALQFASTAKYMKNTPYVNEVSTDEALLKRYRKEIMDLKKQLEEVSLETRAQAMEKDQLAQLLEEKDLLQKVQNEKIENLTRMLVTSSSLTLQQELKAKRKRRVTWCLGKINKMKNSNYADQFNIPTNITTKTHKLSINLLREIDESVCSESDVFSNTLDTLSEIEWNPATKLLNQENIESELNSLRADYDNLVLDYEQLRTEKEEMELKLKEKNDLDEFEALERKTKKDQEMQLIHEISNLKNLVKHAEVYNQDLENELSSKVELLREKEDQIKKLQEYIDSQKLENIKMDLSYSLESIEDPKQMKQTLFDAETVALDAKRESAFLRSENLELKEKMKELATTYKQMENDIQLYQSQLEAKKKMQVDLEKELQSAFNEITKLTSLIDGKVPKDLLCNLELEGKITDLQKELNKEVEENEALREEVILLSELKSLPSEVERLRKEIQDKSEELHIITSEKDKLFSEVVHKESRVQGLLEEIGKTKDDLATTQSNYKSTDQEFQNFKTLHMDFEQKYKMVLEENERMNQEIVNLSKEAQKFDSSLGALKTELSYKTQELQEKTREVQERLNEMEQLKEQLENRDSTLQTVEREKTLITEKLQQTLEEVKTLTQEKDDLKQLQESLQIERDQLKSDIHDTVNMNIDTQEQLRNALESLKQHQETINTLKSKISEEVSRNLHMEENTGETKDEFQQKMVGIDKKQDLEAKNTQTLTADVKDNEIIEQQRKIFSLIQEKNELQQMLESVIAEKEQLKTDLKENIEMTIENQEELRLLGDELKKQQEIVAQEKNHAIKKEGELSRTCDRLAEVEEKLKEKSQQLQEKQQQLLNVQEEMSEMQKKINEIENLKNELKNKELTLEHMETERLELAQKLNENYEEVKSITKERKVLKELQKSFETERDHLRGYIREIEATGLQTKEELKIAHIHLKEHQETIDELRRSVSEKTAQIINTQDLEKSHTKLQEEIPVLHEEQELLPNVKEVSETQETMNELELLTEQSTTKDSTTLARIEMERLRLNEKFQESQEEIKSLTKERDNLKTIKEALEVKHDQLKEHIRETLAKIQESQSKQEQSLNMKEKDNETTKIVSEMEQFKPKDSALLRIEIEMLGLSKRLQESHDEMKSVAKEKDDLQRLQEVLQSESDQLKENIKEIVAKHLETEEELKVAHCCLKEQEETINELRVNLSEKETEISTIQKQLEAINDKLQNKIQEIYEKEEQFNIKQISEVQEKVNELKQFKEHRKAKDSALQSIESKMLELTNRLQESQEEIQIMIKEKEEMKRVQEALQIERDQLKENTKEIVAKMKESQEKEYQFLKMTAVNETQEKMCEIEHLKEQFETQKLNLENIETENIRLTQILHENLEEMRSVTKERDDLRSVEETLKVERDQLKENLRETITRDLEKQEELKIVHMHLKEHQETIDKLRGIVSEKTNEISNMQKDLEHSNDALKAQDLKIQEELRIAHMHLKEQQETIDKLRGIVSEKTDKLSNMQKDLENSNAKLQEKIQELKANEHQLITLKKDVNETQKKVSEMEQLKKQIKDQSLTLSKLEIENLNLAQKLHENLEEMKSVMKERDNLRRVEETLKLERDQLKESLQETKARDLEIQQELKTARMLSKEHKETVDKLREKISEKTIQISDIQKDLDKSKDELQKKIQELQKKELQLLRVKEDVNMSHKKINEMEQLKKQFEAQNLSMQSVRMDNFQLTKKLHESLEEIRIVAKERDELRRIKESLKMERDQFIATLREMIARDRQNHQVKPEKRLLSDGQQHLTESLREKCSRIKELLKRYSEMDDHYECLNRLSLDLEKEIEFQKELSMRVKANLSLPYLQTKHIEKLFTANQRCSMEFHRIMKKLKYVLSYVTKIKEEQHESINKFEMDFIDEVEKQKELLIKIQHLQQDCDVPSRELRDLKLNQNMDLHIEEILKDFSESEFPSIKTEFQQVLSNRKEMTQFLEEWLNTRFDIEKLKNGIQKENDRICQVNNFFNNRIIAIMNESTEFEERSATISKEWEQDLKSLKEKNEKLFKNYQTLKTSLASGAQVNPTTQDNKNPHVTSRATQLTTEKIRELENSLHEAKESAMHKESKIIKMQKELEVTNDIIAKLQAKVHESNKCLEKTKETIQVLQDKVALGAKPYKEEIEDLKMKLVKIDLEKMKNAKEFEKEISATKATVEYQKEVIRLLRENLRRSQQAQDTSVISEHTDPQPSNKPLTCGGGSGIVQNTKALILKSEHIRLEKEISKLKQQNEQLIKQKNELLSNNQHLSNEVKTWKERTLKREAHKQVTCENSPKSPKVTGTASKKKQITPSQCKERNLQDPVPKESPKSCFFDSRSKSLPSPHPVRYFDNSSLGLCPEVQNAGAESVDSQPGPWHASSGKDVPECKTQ

Question: For `CC(C)Oc1ccc(C(=O)N[C@H](CNC(=O)CN(C)C)Cc2ccc(-c3cn4cccc([C@H](C)O)c4n3)cc2)cc1Cl` [GSK-923295A], which IC50 [1] is on record?
Answer: 2080 nM

Question: And the GI50 [2]?
Answer: 53 nM

Question: And the GI50 [3]?
Answer: 29 nM

Question: And the GI50 [4]?
Answer: 56 nM

Question: What about the Activity [5] of the same molecule?
Answer: 1.74

Question: What about the Time [6] of the same molecule?
Answer: 12.5 days

Question: And the GI50 [7]?
Answer: 30 nM

Question: And the Activity [8]?
Answer: 104%

Question: What about the GI50 [9] of the same molecule?
Answer: 52 nM

Question: What about the GI50 [10] of the same molecule?
Answer: 25 nM

Question: And the GI50 [11]?
Answer: 5020 nM

Question: What about the Activity [12] of the same molecule?
Answer: 1.94

Question: And the Activity [13]?
Answer: 2.08

Question: What about the GI50 [14] of the same molecule?
Answer: 33 nM

Question: And the GI50 [15]?
Answer: 28 nM

Question: And the GI50 [16]?
Answer: 47 nM

Question: And the Activity [17]?
Answer: 1.52

Question: And the Activity [18]?
Answer: 2.46

Question: And the Activity [19]?
Answer: 1.4

Question: And the Activity [20]?
Answer: 2.48

Question: What about the GI50 [21] of the same molecule?
Answer: 70 nM

Question: And the Activity [22]?
Answer: 3

Question: What about the Activity [23] of the same molecule?
Answer: 3.69

Question: What about the Activity [24] of the same molecule?
Answer: 1.43

Question: And the Activity [25]?
Answer: 1.49

Question: What about the Activity [26] of the same molecule?
Answer: 2.36

Question: What about the Activity [27] of the same molecule?
Answer: 2.72

Question: And the Activity [28]?
Answer: 2.43

Question: What about the Activity [29] of the same molecule?
Answer: 2.28

Question: What about the GI50 [30] of the same molecule?
Answer: 24 nM

Question: What about the Activity [31] of the same molecule?
Answer: 2.14

Question: What about the GI50 [32] of the same molecule?
Answer: 29 nM

Question: What about the Activity [33] of the same molecule?
Answer: 1.65

Question: What about the GI50 [34] of the same molecule?
Answer: 22 nM

Question: And the Activity [35]?
Answer: 1.01

Question: What about the Activity [36] of the same molecule?
Answer: 2.27

Question: What about the GI50 [37] of the same molecule?
Answer: 40 nM

Question: What about the GI50 [38] of the same molecule?
Answer: 29 nM

Question: And the Activity [39]?
Answer: 1.44

Question: What about the Activity [40] of the same molecule?
Answer: 2.42

Question: What about the GI50 [41] of the same molecule?
Answer: 22 nM

Question: What about the Activity [42] of the same molecule?
Answer: 2.04

Question: What about the Activity [43] of the same molecule?
Answer: 194%
